What all share (format): functional, organism-based
The species entered for assay [1] is Mus musculus. Kind of assay: Induction of IL-10 secretion in C57BL/6 mouse. The procedure, abridged:
(§1)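 Mice dosed by intranasal instillation and killed after 24 h; bronchoalveolar lavage collected five times with PBS plus 3 mM EDTA; lavage fluid measured for a panel of 21 chemokines and cytokines.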

The species named for assay [2] is Mus musculus. Kind of assay: Induction of IL1-beta secretion in C57BL/6 mouse. The procedure, abridged: as §1
Assay [3] is filed under the species Mus musculus. Put plainly: Induction of IL-12(p40) secretion in C57BL/6 mouse. In outline: as §1
For assay [4], the species on record is Mus musculus. Kind of assay: Induction of MCP-1 secretion in C57BL/6 mouse. The procedure, abridged:
as §1

The species entered for assay [5] is Mus musculus. Put plainly: Induction of GM-CSF secretion in C57BL/6 mouse. In outline: as §1
The species named for assay [6] is Mus musculus. Put plainly: Induction of IL-6 secretion in C57BL/6 mouse. In outline: as §1
The species named for assay [7] is Mus musculus. Kind of assay: Induction of IL-4 secretion in C57BL/6 mouse. The procedure, abridged: as §1
The species entered for assay [8] is Mus musculus. Put plainly: Induction of IL-2 secretion in C57BL/6 mouse. In outline: as §1
For assay [9], the species on record is Mus musculus. Put plainly: Induction of KC secretion in C57BL/6 mouse. The procedure, abridged:
as §1

The species named for assay [10] is Mus musculus. Kind of assay: Induction of IL-3 secretion in C57BL/6 mouse. In outline:
as §1

The species named for assay [11] is Mus musculus. Kind of assay: Induction of IL-5 secretion in C57BL/6 mouse. The procedure, abridged:
as §1

Assay [12] is filed under the species Mus musculus. Put plainly: Induction of MIP-1beta secretion in C57BL/6 mouse. In outline: as §1
The species entered for assay [13] is Mus musculus. Kind of assay: Induction of IL-13 secretion in C57BL/6 mouse. In outline: as §1
The species named for assay [14] is Mus musculus. Put plainly: Induction of IL-17 secretion in C57BL/6 mouse. The procedure, abridged:
as §1

For assay [15], the species on record is Mus musculus. Kind of assay: Induction of IL-9 secretion in C57BL/6 mouse. In outline:
as §1

The species entered for assay [16] is Mus musculus. Kind of assay: Immunostimulatory activity in C57BL/6 mouse assessed as recruitment of inflammatory cells into bronchoalveolar spaces. The conditions noted are these: Lung. The procedure, abridged:
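Compound given to mice by intranasal instillation; animals killed 24 h later and lungs lavaged five times with PBS containing 3 mM EDTA; total and differential inflammatory cell counts determined in the bronchoalveolar lavage.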

The species named for assay [17] is Mus musculus. Kind of assay: Induction of RNATES secretion in C57BL/6 mouse. The procedure, abridged: as §1
The species named for assay [18] is Mus musculus. Put plainly: Induction of TNFalpha secretion in C57BL/6 mouse. In outline: as §1
The species entered for assay [19] is Mus musculus. Kind of assay: Induction of IFN-gamma secretion in C57BL/6 mouse. In outline:
as §1

Assay [20] is filed under the species Mus musculus. Put plainly: Induction of IL-1alpha secretion in C57BL/6 mouse. The procedure, abridged: as §1
For assay [21], the species on record is Mus musculus. Put plainly: Induction of VEGF secretion in C57BL/6 mouse. In outline:
as §1

Molecules are shown by their SMILES. Calls of active or inactive are those of the source. The rule behind the calls is not given here.

Regarding `Nc1nc2ncn([C@@H]3O[C@@H]4COP(=O)(O)O[C@@H]5[C@H](O)[C@@H](n6cnc7nc(N)[nH]c(=O)c76)O[C@H]5COP(=O)(O)O[C@H]4[C@H]3O)c2c(=O)[nH]1`, the result in the assay listed under Mus musculus [1], in the assay filed under Mus musculus [5], in the assay listed under Mus musculus [7], in the assay listed under Mus musculus [8], in the assay listed under Mus musculus [10] and in the assay filed under Mus musculus [11] was inactive. For the same compound, the result in the assay listed under Mus musculus [13], in the assay filed under Mus musculus [14], in the assay filed under Mus musculus [15], in the assay listed under Mus musculus [19], in the assay filed under Mus musculus [20] and in the assay listed under Mus musculus [21] was inactive. Further, the Activity entry in the assay listed under Mus musculus [2], in the assay listed under Mus musculus [3], in the assay listed under Mus musculus [4], in the assay filed under Mus musculus [6], in the assay listed under Mus musculus [9] and in the assay filed under Mus musculus [12] was “Dose-dependent effect” each time. Also, the Activity entry in the assay listed under Mus musculus [16], in the assay filed under Mus musculus [17] and in the assay listed under Mus musculus [18] was “Dose-dependent effect” throughout.

(Values after ChEMBL document CHEMBL1152214, “Synthesis and immunostimulatory properties of the phosphorothioate analogues of cdiGMP” (Bioorg Med Chem Lett, 2008).)
